How the values were obtained:
[1] = biological target: T1, Dihydropteroate synthase (Bacillus anthracis) (UniProt Q81VW8); test: Inhibition of Bacillus anthracis DHPS expressed in Escherichia coli BL21 (DE3) at 500 uM after 30 mins
T1 sequence (whole entry): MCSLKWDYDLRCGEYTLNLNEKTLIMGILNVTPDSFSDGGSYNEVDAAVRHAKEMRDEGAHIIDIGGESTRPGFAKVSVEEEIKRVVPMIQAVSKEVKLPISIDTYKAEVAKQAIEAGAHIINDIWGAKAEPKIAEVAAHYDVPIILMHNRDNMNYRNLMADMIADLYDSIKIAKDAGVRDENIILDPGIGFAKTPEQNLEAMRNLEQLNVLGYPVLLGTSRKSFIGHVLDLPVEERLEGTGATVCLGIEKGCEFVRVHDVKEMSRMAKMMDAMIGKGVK
Summary of the method: (§1)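 Reaction held 5 μM 14C pABA, 10 μM enzymatically prepared dihydropterin diphosphate, 10 mM MgCl2, 2% DMSO, 50 mM HEPES pH 7.6, 10 ng DHPS. Product was separated by PEI-cellulose TLC and quantified by phosphorimaging as percent inhibition.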

[2] = biological target: T2, Dihydropteroate synthase (Bacillus anthracis, UniProt Q81VW8); test: Binding affinity to Bacillus anthracis DHPS expressed in Escherichia coli BL21 (DE3) after 30 mins by isothermal titration calorimetry
T2 sequence (Q81VW8 whole entry): T1 sequence (whole entry)
Summary of the method: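 ITC at 25 °C in 40 mM HEPES, 4 mM MgCl2, pH 7.6; 5% DMSO added to the buffer for the inhibitor titration. Protein was dialyzed against 50 mM HEPES, 5 mM MgCl2, pH 7.6. Nineteen injections of 500 μM ligand went into 20 μM DHPS. Kd was fitted to a one-site binding model.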

[3] = biological target: T2, Dihydropteroate synthase; test: Inhibition of Bacillus anthracis DHPS expressed in Escherichia coli BL21 (DE3) after 30 mins
Summary of the method: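 Radiometric assay at 37 °C for 30 min: 5 μM 14C pABA, 10 μM enzymatically prepared dihydropterin diphosphate, 10 mM MgCl2, 2% DMSO, 50 mM HEPES pH 7.6, 5 ng DHPS, over a range of inhibitor concentrations. The reaction was stopped with acetic acid on ice. 14C dihydropteroate was separated from pABA by PEI-cellulose TLC and quantified by phosphorimaging. IC50 was obtained by curve fitting.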

[4] = biological target: T1, Dihydropteroate synthase (Bacillus anthracis); test: Inhibition of Bacillus anthracis DHPS expressed in Escherichia coli BL21 (DE3) at 250 uM after 30 mins; summary of the method: as §1

Row | SMILES | inhibition [1] [%] | Kd [2] [µM] | IC50 [3] [µM] | inhibition [4] [%]
1 | Nc1ccc2nc(CCc3nc4ccc(N)cc4[nH]3)[nH]c2c1 | 62 |  |  | 
2 | Nc1ccc(C(=O)O)cc1 [AMINOBENZOIC ACID] |  | 5.62 |  | 
3 | Nc1nc2c(c(=O)[nH]1)N=C(CCNc1ccc(C(=O)O)cc1)CN2 | 100 |  | 25.9 | 
4 | Nc1nc2[nH]c(=O)c(C(=O)O)nc2c(=O)[nH]1 | 70 |  | 269 | 
5 | Nc1nc2ncc(CCNc3ccc(C(=O)O)cc3)nc2c(=O)[nH]1 | 76 |  | 87.1 | 
6 | Nc1nc(N)c([N+](=O)[O-])c(=O)[nH]1 |  |  | 109 | 80
7 | Nc1ncc(Oc2ccccc2)c(=O)[nH]1 | 37 |  |  | 
8 | CN1CC(C(=O)O)=Nc2c1nc(N)[nH]c2=O |  | 5.26 | 32.4 | 93
9 | CC1CNc2nc(N)[nH]c(=O)c2N1 (centres undefined) | 67 |  |  | 
10 | Nc1nnc(N)c2[nH]cnc12 | 32 |  | > 500 | 
11 | Nc1nc(NCCCOc2ccc(C(=O)O)cc2)c(N=O)c(=O)[nH]1 | 79 |  |  | 
12 | Nc1nc(N)c(N=O)c(=O)[nH]1 |  |  | 8 | 81
13 | CN1CC=Nc2c1nc(N)[nH]c2=O | 76 |  | 86.7 | 
14 | CC(C(=O)O)c1nn(C)c2nc(N)[nH]c(=O)c2c1=O (centres undefined) | 97 |  | 19.8 | 
15 | NC(=O)c1nc[nH]c1C(N)=O | 32 |  |  | 
16 | Cn1c(=O)c2nc(C=O)c(=O)[nH]c2n(C)c1=O | 44 |  |  | 
17 | Cn1c(=O)c2nc(C(=O)O)c(=O)[nH]c2n(C)c1=O | 33 |  |  | 
18 | Cc1cc(/C=C2/C(=O)N=C(O)N=C2O)c(C)n1C | 35 |  |  | 
19 | Nc1nc2[nH]c(S)nc2c(=O)[nH]1 |  |  |  | 0
20 | CNc1nc(N)[nH]c(=O)c1[N+](=O)[O-] | 53 |  |  | 
21 | Nc1nc2nc3c(nc2c(=O)[nH]1)CCCC3 | 31 |  |  | 
22 | CN1CC(CC(C)(C)O)=Nc2c1nc(N)[nH]c2=O | 54 |  | 215 | 
23 | Nc1nc2ncc(C(=O)O)nc2c(=O)[nH]1 | 37 |  |  | 

Reference: ChEMBL document CHEMBL1156753, “Structural studies of pterin-based inhibitors of dihydropteroate synthase” (J Med Chem, 2010)
